Source: ChEMBL document CHEMBL5260843 (J Med Chem, 2019)
Calls of active or inactive are those of the source. The rule behind the calls is not given here.

How the values were obtained:
[1] = target: T1, DCN1-like protein 1/NEDD8-conjugating enzyme Ubc12 (Homo sapiens, UniProt Q96GG9); test: Inhibition of GST-tagged DCN1 PONY domain (unknown origin)/human N-terminal acetylated UBC12 (1 to 12 residues) protein-protein interaction incubated for 1 hr by HTRF analysis; format: protein assay
MGC-803 [2] = test: Induction of ROS generation in human MGC-803 cells at 3 uM incubated for 24 hrs by DCFH-DA staining based flow cytometry analysis (reference value: 1.2%); format: functional
MGC-803 [3] = test: Induction of ROS generation in human MGC-803 cells at 1 uM incubated for 24 hrs by DCFH-DA staining based flow cytometry analysis (reference value: 1.2%); format: functional
MGC-803 [4] = test: Induction of ROS generation in human MGC-803 cells at 0.3 uM incubated for 24 hrs by DCFH-DA staining based flow cytometry analysis (reference value: 1.2%); format: functional
MGC-803 [5] = test: Inhibition of cullin3 neddylation in UBC/DCN1 overactivated human MGC-803 cells incubated for 24 hrs by Western blot analysis; format: cell-based
In short: (§1)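 Cells in 6-well plates were exposed to compound for 24 h. MGC-803 were grown in DMEM and KYSE70 in RPMI 1640, both with 10% FBS at 37 °C and 5% CO2. Lysates were made in RIPA with protease inhibitors and quantified by BCA. 30 μg protein was run on 8% SDS-PAGE and blotted to nitrocellulose. Primary antibodies were applied overnight at 4 °C, then HRP secondaries, with ECL and film detection. GAPDH was the loading control. Run three times.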

Cullin-1 (Homo sapiens) [6] = target: Cullin-1 (Homo sapiens) (UniProt Q13616); test: Inhibition of cullin1 neddylation in UBC/DCN1 overactivated human MGC-803 cells at 0.3 to 10 uM incubated for 24 hrs by Western blot analysis; format: cell-based; conditions: dose 0.3-10 µM; in short: as §1
Cullin-1 (Homo sapiens), sequence (Q13616 whole entry): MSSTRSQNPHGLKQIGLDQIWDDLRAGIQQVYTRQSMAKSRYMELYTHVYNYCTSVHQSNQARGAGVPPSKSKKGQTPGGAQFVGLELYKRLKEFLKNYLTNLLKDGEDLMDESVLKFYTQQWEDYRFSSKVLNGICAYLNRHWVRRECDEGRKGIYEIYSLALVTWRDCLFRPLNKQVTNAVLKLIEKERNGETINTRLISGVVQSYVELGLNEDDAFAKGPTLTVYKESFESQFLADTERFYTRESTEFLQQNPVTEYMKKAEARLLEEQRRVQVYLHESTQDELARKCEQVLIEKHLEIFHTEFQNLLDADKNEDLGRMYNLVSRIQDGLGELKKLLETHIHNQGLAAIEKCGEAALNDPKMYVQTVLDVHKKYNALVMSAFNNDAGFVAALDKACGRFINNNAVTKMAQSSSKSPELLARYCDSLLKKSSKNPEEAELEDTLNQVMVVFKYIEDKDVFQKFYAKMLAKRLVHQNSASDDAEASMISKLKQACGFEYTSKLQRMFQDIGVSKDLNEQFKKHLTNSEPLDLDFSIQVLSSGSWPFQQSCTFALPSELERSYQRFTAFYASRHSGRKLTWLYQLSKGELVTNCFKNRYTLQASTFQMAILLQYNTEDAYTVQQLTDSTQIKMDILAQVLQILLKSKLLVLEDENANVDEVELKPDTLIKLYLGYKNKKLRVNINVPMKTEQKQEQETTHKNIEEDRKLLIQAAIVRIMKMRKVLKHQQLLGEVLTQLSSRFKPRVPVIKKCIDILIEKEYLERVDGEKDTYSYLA

Cullin-5 (Homo sapiens) [7] = target: T2, Cullin-5 (Homo sapiens) (UniProt Q93034); test: Inhibition of cullin5 neddylation in UBC/DCN1 overactivated human MGC-803 cells at 0.3 to 10 uM incubated for 24 hrs by Western blot analysis; format: cell-based; conditions: dose 0.3-10 µM; in short: as §1
T2 sequence (whole entry): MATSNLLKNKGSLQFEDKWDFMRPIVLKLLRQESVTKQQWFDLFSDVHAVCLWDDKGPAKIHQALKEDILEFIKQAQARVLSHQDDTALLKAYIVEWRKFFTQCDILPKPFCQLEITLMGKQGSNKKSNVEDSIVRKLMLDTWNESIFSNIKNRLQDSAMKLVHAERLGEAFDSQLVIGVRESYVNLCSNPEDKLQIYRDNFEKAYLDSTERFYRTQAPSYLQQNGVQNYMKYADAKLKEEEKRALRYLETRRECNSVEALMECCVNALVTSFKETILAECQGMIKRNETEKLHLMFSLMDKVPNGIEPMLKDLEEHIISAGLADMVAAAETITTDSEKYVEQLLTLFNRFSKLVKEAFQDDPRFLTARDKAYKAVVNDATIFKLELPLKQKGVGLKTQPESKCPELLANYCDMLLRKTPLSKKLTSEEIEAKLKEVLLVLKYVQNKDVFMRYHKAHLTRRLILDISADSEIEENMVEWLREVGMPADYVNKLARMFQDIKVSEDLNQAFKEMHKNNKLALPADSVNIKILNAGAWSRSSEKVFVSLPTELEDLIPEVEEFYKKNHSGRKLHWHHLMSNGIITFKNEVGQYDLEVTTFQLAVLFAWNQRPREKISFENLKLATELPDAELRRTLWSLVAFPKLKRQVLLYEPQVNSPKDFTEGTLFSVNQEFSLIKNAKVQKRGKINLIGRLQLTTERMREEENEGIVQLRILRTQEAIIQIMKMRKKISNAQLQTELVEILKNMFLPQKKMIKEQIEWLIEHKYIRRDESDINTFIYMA

Cullin-4B (Homo sapiens) [8] = target: Cullin-4B (Homo sapiens) (UniProt Q13620); test: Inhibition of cullin4B neddylation in UBC/DCN1 overactivated human MGC-803 cells at 0.3 to 10 uM incubated for 24 hrs by Western blot analysis; format: cell-based; conditions: dose 0.3-10 µM; in short: as §1
Cullin-4B (Homo sapiens), sequence (Q13620 whole entry): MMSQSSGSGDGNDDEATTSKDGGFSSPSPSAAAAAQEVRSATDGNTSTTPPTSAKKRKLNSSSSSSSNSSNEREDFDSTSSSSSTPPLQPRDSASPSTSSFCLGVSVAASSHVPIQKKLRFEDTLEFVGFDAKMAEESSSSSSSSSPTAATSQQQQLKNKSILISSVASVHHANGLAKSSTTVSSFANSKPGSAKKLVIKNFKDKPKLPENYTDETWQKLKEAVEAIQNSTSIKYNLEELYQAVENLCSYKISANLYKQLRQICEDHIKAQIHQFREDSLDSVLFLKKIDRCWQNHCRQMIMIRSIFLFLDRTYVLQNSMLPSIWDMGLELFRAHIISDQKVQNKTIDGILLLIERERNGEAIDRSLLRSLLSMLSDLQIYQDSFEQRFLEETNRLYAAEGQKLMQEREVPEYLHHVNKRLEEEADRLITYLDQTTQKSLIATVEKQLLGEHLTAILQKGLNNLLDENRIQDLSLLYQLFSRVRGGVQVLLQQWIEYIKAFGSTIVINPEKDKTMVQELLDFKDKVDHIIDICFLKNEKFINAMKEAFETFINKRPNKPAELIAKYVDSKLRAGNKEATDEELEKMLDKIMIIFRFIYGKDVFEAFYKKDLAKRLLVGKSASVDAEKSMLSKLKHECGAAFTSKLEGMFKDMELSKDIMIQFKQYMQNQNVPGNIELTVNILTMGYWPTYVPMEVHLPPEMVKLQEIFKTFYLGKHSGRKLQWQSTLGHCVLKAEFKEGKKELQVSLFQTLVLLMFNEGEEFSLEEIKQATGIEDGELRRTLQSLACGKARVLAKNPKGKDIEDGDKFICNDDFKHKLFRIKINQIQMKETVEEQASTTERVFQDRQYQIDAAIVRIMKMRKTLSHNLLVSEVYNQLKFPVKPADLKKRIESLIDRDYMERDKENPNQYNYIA

Cullin-4A (Homo sapiens) [9] = target: Cullin-4A (Homo sapiens) (UniProt Q13619); test: Inhibition of cullin4A neddylation in UBC/DCN1 overactivated human MGC-803 cells at 0.3 to 10 uM incubated for 24 hrs by Western blot analysis; format: cell-based; conditions: dose 0.3-10 µM; in short: as §1
Cullin-4A (Homo sapiens), sequence (Q13619 whole entry): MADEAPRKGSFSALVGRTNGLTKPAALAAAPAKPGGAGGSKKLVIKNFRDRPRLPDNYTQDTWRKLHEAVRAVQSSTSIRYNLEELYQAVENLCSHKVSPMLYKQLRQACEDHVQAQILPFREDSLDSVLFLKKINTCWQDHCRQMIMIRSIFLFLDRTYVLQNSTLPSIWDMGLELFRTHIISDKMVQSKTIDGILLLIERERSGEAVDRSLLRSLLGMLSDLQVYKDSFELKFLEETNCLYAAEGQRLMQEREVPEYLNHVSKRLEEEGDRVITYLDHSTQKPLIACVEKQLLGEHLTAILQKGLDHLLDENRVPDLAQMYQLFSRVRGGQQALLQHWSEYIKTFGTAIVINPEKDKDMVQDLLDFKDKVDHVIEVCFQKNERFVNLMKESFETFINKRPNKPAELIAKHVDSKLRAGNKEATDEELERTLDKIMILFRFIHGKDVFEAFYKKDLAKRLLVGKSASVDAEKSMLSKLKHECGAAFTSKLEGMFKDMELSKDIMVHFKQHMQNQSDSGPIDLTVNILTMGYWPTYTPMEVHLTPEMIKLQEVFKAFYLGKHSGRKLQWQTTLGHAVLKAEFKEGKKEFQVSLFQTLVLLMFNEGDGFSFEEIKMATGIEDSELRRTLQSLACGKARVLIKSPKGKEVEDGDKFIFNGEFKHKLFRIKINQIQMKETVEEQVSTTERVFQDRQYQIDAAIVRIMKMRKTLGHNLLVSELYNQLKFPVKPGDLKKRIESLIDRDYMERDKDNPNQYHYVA

MGC-803 [10] = test: Inhibition of cullin2 neddylation in UBC/DCN1 overactivated human MGC-803 cells at 0.3 to 10 uM incubated for 24 hrs by Western blot analysis; format: cell-based; conditions: dose 0.3-10 µM; in short: as §1
MGC-803 [11] = test: Induction of NRF2 accumulation in human MGC-803 cells 0.01 to 10 uM incubated for 24 hrs by Western blot analysis; format: functional, cell-based; conditions: dose 0.01-10 µM; in short: as §1
Cullin-5 (Homo sapiens) [12] = target: T2, Cullin-5 (Homo sapiens); test: Inhibition of cullin5 neddylation in UBC/DCN1 overactivated human MGC-803 cells at 1 uM incubated for 24 hrs by Western blot analysis; format: cell-based; in short: as §1
Cullin-4B (Homo sapiens) [13] = target: Cullin-4B (Homo sapiens) (UniProt Q13620); test: Inhibition of cullin4B neddylation in UBC/DCN1 overactivated human MGC-803 cells at 1 uM incubated for 24 hrs by Western blot analysis; format: cell-based; in short: as §1
Cullin-4A (Homo sapiens) [14] = target: Cullin-4A (Homo sapiens) (UniProt Q13619); test: Inhibition of cullin4A neddylation in UBC/DCN1 overactivated human MGC-803 cells at 1 uM incubated for 24 hrs by Western blot analysis; format: cell-based; in short: as §1
MGC-803 [15] = test: Inhibition of cullin3 neddylation in UBC/DCN1 overactivated human MGC-803 cells at 1 uM incubated for 24 hrs by Western blot analysis; format: cell-based; in short: as §1
MGC-803 [16] = test: Inhibition of cullin2 neddylation in UBC/DCN1 overactivated human MGC-803 cells at 1 uM incubated for 24 hrs by Western blot analysis; format: cell-based; in short: as §1
Cullin-1 (Homo sapiens) [17] = target: Cullin-1 (Homo sapiens) (UniProt Q13616); test: Inhibition of cullin1 neddylation in UBC/DCN1 overactivated human MGC-803 cells at 1 uM incubated for 24 hrs by Western blot analysis; format: cell-based; in short: as §1
MGC-803 [18] = test: Induction of p21 accumulation in human MGC-803 cells 0.03 to 3 uM incubated for 24 hrs by Western blot analysis; format: functional, cell-based; conditions: dose 0.03-3 µM; in short: as §1
MGC-803 [19] = test: Induction of p27 accumulation in human MGC-803 cells 0.03 to 3 uM incubated for 24 hrs by Western blot analysis; format: functional, cell-based; conditions: dose 0.03-3 µM; in short: as §1
MGC-803 [20] = test: Induction of NRF2 accumulation in human MGC-803 cells 0.03 to 3 uM incubated for 24 hrs by Western blot analysis; format: functional, cell-based; conditions: dose 0.03-3 µM; in short: as §1
[21] = target: T1, DCN1-like protein 1/NEDD8-conjugating enzyme Ubc12; test: Inhibition of biotinylated DCN1 PONY domain (unknown origin)/human N-terminal acetylated UBC12 (1 to 12 residues) protein-protein interaction incubated for 1 hr by TR-FRET analysis; format: protein assay
MGC-803 [22] = test: Induction of ROS generation in human MGC-803 cells at 3 uM incubated for 24 hrs by DCFH-DA staining based flow cytometry analysis (reference value: 2%); format: functional
MGC-803 [23] = test: Induction of ROS generation in human MGC-803 cells at 1 uM incubated for 24 hrs by DCFH-DA staining based flow cytometry analysis (reference value: 2%); format: functional
MGC-803 [24] = test: Induction of ROS generation in human MGC-803 cells at 0.3 uM incubated for 24 hrs by DCFH-DA staining based flow cytometry analysis (reference value: 2%); format: functional

T1 sequence (Q96GG9 whole entry, the tested form may be a part): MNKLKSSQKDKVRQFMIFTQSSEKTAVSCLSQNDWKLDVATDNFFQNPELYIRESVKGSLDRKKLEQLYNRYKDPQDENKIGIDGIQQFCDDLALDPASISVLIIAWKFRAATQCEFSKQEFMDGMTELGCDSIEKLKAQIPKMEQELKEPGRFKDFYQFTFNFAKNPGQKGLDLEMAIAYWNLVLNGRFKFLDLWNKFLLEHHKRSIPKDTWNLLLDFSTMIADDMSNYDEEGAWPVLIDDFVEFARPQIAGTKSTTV
T1 sequence (P61081 whole entry, further chain, the tested form may be a part): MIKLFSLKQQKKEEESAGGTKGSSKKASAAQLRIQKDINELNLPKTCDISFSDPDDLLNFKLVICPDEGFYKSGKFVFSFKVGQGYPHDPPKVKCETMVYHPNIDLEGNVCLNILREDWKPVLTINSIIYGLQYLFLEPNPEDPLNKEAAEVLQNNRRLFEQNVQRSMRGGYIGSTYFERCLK

Structure (SMILES)	IC50 [1]	also measured
Cc1nc2nc(SCc3ccc(Cl)cc3)nn2c(Sc2nnnn2CCN(C)C)c1C	3360 nM	–
C#CCSc1nc2nc(C)cc(Sc3nnnn3CCN(C)C)n2n1	67 nM	–
Cn1nnnc1Sc1cc(-c2ccccc2)nc2ncnn12	5820 nM	–
CN(C)CCn1nnnc1Sc1cc(-c2ccccc2)nc2ncnn12	130 nM	–
Cc1cc(Sc2nnnn2CCN(C)C)n2nc(SCc3ccc(Br)cc3)nc2n1	15 nM	–
c1ccc(-c2cc(Sc3nnnn3-c3ccccc3)n3ncnc3n2)cc1	15800 nM	–
Cc1cc(Sc2nnnn2CCN(C)C)n2nc(SCCc3ccccc3)nc2n1	438 nM	–
CCc1cc(Sc2nnnn2CCN(C)C)n2ncnc2n1	706 nM	–
CN(C)CCn1nnnc1Sc1cc(-c2ccccc2)nc2nc(SCc3ccccc3)nn12	290 nM	–
CN(C)CCn1nnnc1Sc1cc(C2CC2)nc2ncnn12	127 nM	–
Cc1cc(Sc2nnnn2CCN(C)C)n2nc(SCc3ccccc3)nc2n1	22 nM	–
CCC(=O)N[C@@H](Cc1nc2ccc(C(C)C)cc2s1)C(=O)N[C@H](CNC(=O)CCN1CCOCC1)C1CCCCC1	–	Activity (MGC-803 [2]): 1.3%; Activity (MGC-803 [3]): 0.7%; Activity (MGC-803 [4]): 1.3%; inhibition (MGC-803 [5]): Dose-Dependent Effect; inhibition (Cullin-1 (Homo sapiens) [6]): inactive; inhibition (Cullin-5 (Homo sapiens) [7]): inactive; inhibition (Cullin-4B (Homo sapiens) [8]): inactive; inhibition (Cullin-4A (Homo sapiens) [9]): inactive; inhibition (MGC-803 [10]): inactive; Activity (MGC-803 [11]): Active
CCCSc1nc2nc(C)cc(Sc3nnnn3CCN(C)C)n2n1	214 nM	–
Cc1cc(Sc2nnnn2CCN(C)C)n2nc(SCc3cc(=O)oc4c3ccc3ccccc34)nc2n1	309 nM	–
Cc1ccc(CSc2nc3nc(C)cc(Sc4nnnn4CCN(C)C)n3n2)cc1	78 nM	–
Cc1cc(Sc2nnnn2CCN(C)C)n2nc(SCc3csc4ccc(Cl)cc34)nc2n1	4890 nM	–
Cc1cc(Sc2nnnn2CCN(C)C)n2nc(SCc3ccccc3[N+](=O)[O-])nc2n1	24 nM	–
Oc1ccc(-n2nnnc2Sc2cc(-c3ccccc3)nc3ncnn23)cc1	3880 nM	–
Cc1cc(Sc2nnnn2CCN(C)C)n2nc(SCC3CCCCC3)nc2n1	58 nM	–
Cc1cc(Sc2nnnn2CCN(C)C)n2nc(SCC3CC3)nc2n1	59 nM	–
CCc1cc(Sc2nnnn2CCN(C)C)n2nc(SCc3ccccc3)nc2n1	352 nM	–
Cc1cc(Sc2nnnn2CCN(C)C)n2nc(SCc3cccc(Br)c3)nc2n1	195 nM	–
CN(C)CCn1nnnc1Sc1ncnc2ccsc12	> 50000 nM	–

Structure (SMILES)	IC50 [1]	also measured
COCCOc1cc2ncnc(Sc3nnnn3CCN(C)C)c2cc1OCCOC	> 50000 nM	–
Cc1cc(Sc2nnnn2CCN(C)C)n2nc(SCc3ccc(F)cc3)nc2n1	16 nM	–
Cc1cc(Sc2nnnn2CCN(C)C)n2nc(SCc3cccc(C(F)(F)F)c3)nc2n1	1080 nM	–
Cc1cc(Sc2nnnn2CCN(C)C)n2nc(SCc3c(Cl)cccc3Cl)nc2n1	192 nM	–
Cc1cc(Sc2nnnn2CCN(C)C)n2nc(SCc3cccc4ccccc34)nc2n1	209 nM	–
C#CCSc1nc2nc(-c3ccccc3)cc(Sc3nnnn3CCN(C)C)n2n1	79 nM	–
Cc1cc(Sc2nnnn2CCN(C)C)n2nc(SCc3ccc(F)c(Cl)c3)nc2n1	22 nM	–
NS(=O)(=O)OC[C@@H]1C[C@@H](n2ccc3c(N[C@H]4CCc5ccccc54)ncnc32)C[C@@H]1O	–	inhibition (Cullin-5 (Homo sapiens) [12]): Active; inhibition (Cullin-4B (Homo sapiens) [13]): Active; inhibition (Cullin-4A (Homo sapiens) [14]): Active; inhibition (MGC-803 [15]): Active; inhibition (MGC-803 [16]): Active; inhibition (Cullin-1 (Homo sapiens) [17]): Active; Activity (MGC-803 [18]): Active; Activity (MGC-803 [19]): Active; Activity (MGC-803 [20]): Active
Cc1cc(Sc2nnnn2CCN(C)C)n2nc(SCCCc3ccccc3)nc2n1	532 nM	–
Cc1cc(Sc2nnnn2CCN(C)C)n2nc(SCc3ccc(C(F)(F)F)cc3)nc2n1	186 nM	–
Cc1cc(Sc2nnnn2CCN(C)C)n2ncnc2n1	51 nM	–
CN(C)CCn1nnnc1Sc1c2c(nc3ncnn13)CCC2	61 nM	–
Cc1cc(Sc2nnnn2CCN(C)C)n2nccc2n1	4210 nM	–
C=CCSc1nc2nc(C)cc(Sc3nnnn3CCN(C)C)n2n1	137 nM	–
COc1ccc(CSc2nc3nc(C)cc(Sc4nnnn4CCN(C)C)n3n2)cc1	28 nM	–
Cc1cc(Sc2nnnn2CCN(C)C)n2nc(SCc3ccccc3C(F)(F)F)nc2n1	654 nM	–
CC(C)c1cc(Sc2nnnn2CCN(C)C)n2ncnc2n1	1360 nM	–
Cc1cc(Sc2nnnn2CCN(C)C)n2nc(SCc3ccccc3Br)nc2n1	824 nM	–
Cc1cc(Sc2nnnn2CCN(C)C)n2nc(SCc3ccc([N+](=O)[O-])cc3)nc2n1	39 nM	–
Cc1cc(Sc2nnnn2CCN(C)C)n2nc(SC(C)C)nc2n1	268 nM	–
CCCCN1CCC(N(Cc2ccccc2)C(=O)Nc2ccc(Cl)c(Cl)c2)CC1	–	IC50 [21]: 60 nM; Activity (MGC-803 [22]): 0.2%; Activity (MGC-803 [23]): 0.5%; Activity (MGC-803 [24]): 0.7%
Cc1cc(Sc2nnnn2CCN(C)C)n2nc(SCc3ccc(Cl)c(F)c3)nc2n1	17 nM	–
